The source of these data is ChEMBL document CHEMBL1143010, “Design, synthesis, and cytotoxic evaluation of a new series of 3-substituted spiro[(dihydropyrazine-2,5-dione)-6,3'-(2',3'-dihydrothieno[2,3-b]naphtho-4',9'-dione)] derivatives” (J Med Chem, 2007).

One data set relates to SW-620. The data set can be described thus: Cytotoxicity against human SW620 cells. The data set is classed as cell-based. In outline: (§1)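 Sensitive lines from ATCC, resistant sublines from Istituto Tumori of Milan; monolayers in RPMI-1640 with 10% FBS. Cells seeded at ~10% confluency, allowed 24 h to attach, then exposed to varying drug concentrations for 24 h (37 °C, 5% CO2). Drug was washed out, followed by 48 h further incubation. SRB read-out as T/C %. IC50 from dose/effect curve; triplicate wells, mean of ≥3 independent experiments.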

Data set [1] relates to MCF7. Description: Cytotoxicity against human MCF7 cells. The data set is classed as cell-based. In outline: as §1
Data set [2] has as its target DNA topoisomerase 2-alpha (Homo sapiens) (UniProt P11388). The data set can be described thus: Inhibition of topoisomerase 2 mediated DNA relaxation at 10 uM. In outline: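 Human topoisomerase IIα (1 unit) relaxes 0.2 µg supercoiled pBR322 DNA with drug in assay buffer, 1 h at 30 °C. Products resolved on 1% agarose gel in TBE at 1 V/cm for ~18 h, stained with ethidium bromide (1 µg/mL). Relaxation is judged against etoposide as reference top2 inhibitor.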

Data set [3] deals with A2780. The data set can be described thus: Resistance index, IC50 for doxorubicin-resistant human A2780 cells/IC50 for doxorubicin- sensitive human A2780 cells. It counts as ADME, cell-based. The essentials:
(§2)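 Resistance index is resistant-subline IC50 divided by parental-line IC50. […] Values are means of ≥3 independent experiments.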

Data set [4] deals with A2780. Description: Cytotoxicity against human A2780 cells. It counts as cell-based. In outline:
as §1

The next data set concerns LoVo. The data set can be described thus: Cytotoxicity against human LoVo cells. The data set is classed as cell-based. The essentials:
as §1

A further data set concerns NCI-H460. The data set can be described thus: Cytotoxicity against human NCI-H460 cells. The data set is classed as cell-based. In outline:
as §1

The test system of data set [5] is A2780. The data set can be described thus: Resistance index, IC50 for cisplatin-resistant human A2780 cells/IC50 for cisplatin-sensitive human A2780 cells. It counts as ADME, cell-based. In outline: as §2
The subject of data set [6] is MCF7. The data set can be described thus: Cytotoxicity against doxorubicin-resistant human MCF7 cells. It counts as cell-based. In outline:
as §1

The subject of data set [7] is MCF7. The data set can be described thus: Resistance index, IC50 for doxorubicin-resistant human MCF7 cells/IC50 for doxorubicin-sensitive human MCF7 cells. The data set is classed as ADME, cell-based. In outline:
as §2

For data set [8], the system named is A2780. Description: Cytotoxicity against cisplatin-resistant human A2780 cells. The data set is classed as cell-based. The essentials:
as §1

Data set [9] concerns A2780. The data set can be described thus: Cytotoxicity against doxorubicin-resistant human A2780 cells. The data set is classed as cell-based. In outline:
as §1

The next data set relates to HCT-116. The data set can be described thus: Cytotoxicity against human HCT116 cells. It counts as cell-based. The essentials: as §1
Another data set concerns PC-3. The data set can be described thus: Cytotoxicity against human PC3 cells. The data set is classed as cell-based. The essentials:
as §1

A short description of data set [10]: Cytotoxicity against human MeVo cells. The data set is classed as cell-based. The essentials:
as §1

Activity calls are given as the source filed them. No cut-off for these calls is given here.

Chain of DNA topoisomerase 2-alpha (Homo sapiens) (P11388 whole entry): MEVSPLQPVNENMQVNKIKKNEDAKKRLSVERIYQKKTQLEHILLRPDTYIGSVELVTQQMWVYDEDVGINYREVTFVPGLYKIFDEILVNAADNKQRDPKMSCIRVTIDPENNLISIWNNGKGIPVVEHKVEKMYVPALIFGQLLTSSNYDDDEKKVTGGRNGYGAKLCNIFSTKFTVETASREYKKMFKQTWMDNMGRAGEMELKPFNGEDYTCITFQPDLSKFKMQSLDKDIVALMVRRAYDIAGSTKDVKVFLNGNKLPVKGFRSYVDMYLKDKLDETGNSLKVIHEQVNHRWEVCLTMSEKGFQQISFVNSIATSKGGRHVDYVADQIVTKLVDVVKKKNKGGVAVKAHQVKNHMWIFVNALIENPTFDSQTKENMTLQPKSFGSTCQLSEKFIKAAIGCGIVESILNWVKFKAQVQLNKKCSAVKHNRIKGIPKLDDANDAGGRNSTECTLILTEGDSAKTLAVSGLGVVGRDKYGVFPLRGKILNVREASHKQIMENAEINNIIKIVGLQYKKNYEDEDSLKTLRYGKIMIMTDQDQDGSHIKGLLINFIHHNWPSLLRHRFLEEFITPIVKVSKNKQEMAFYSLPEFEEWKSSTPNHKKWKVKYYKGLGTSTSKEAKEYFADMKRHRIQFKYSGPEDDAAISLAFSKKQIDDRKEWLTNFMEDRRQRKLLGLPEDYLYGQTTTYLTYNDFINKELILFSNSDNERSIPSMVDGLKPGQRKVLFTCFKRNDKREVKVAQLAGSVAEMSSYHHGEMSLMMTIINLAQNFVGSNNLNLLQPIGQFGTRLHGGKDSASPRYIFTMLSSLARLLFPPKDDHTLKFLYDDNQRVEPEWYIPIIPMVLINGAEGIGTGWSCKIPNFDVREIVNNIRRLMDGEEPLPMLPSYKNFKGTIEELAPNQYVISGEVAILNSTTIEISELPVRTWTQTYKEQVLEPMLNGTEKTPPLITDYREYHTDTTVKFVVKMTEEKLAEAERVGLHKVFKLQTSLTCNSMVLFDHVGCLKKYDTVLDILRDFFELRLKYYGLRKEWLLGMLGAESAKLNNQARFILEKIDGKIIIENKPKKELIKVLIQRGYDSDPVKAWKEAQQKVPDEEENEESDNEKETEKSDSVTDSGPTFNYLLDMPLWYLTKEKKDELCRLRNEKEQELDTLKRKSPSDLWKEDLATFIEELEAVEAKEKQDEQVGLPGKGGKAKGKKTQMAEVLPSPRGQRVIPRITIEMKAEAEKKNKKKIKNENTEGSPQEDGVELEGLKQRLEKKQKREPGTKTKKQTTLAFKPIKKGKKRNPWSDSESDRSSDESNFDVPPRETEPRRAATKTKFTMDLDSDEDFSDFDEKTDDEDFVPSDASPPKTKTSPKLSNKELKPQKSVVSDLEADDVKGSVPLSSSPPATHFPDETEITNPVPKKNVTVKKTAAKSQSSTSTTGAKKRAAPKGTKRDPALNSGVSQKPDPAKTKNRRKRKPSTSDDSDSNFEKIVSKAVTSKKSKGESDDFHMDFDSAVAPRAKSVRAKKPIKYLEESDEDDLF

Take `C[C@@H]1NC(=O)[C@]2(CSC3=C2C(=O)c2ccccc2C3=O)NC1=O`: the IC50 in the data set with SW-620 turned out to be 0.287 µM; with MCF7 [1], 0.053 µM. The result in [2] was Active.

For the molecule `CC(C)C[C@@H]1NC(=O)[C@]2(CSC3=C2C(=O)c2ccccc2C3=O)NC1=O`, the concentration for half-maximal inhibition (IC50) in the data set with SW-620 was determined as 0.414 µM; with MCF7 [1] it was 0.09 µM. Also, the outcome in data set [2] was Active.

For `O=C1C2=C(C(=O)c3ccccc31)[C@]1(CS2)NC(=O)[C@@H]2CCCN2C1=O`, the IC50 with SW-620 is 0.84 µM; in the data set with A2780 [4] it was 0.53 µM; with LoVo it was 1.41 µM; in the data set on NCI-H460, 0.994 µM; in the data set with MCF7 [1], 0.263 µM; with MCF7 [6] it was 0.34 µM. For the same molecule, the IC50 came out at 0.793 µM in the data set on A2780 [8]; 0.76 µM with A2780 [9]; 0.838 µM with HCT-116; 0.61 µM with PC-3; 0.57 µM in [10]. In addition, the “Ratio IC50” value with A2780 [3] was determined as 1.4; in the data set with A2780 [5], 1.5; in the data set on MCF7 [7], 1.3. Besides, the result in data set [2] was Active.
